From ChEMBL document CHEMBL1255502, “A nonazole CYP51 inhibitor cures Chagas' disease in a mouse model of acute infection” (Antimicrob Agents Chemother, 2010) come the findings set out here.

The source made the active and inactive calls. The calls are words filed in the database; no cut-off is given here.

Assay [1] addresses Sterol 14-alpha demethylase (Trypanosoma cruzi (strain CL Brener)) (UniProt Q7Z1V1). Description: Inhibition of sterol 14-alpha-demethylase in Trypanosoma cruzi epimastigotes infected in BESM cells assessed as accumulation of lanosterol and eburicol precursors at 5 uM after 72 hrs. The class given is cell-based. In a few lines: (§1)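 Log-phase epimastigotes were grown axenically in BHT medium (fetal bovine serum, brain heart infusion) and exposed to 5 μM compound for 72 h, with untreated parasites as the control. Pellets were washed in PBS, extracted in chloroform for 24 h at room temperature, BSTFA-derivatized, and sterols were analysed by GC-MS on a DB5-MS column (200→300°C at 15°C/min).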

Assay [2] shares this target. Description: Inhibition of sterol 14-alpha-demethylase in Trypanosoma cruzi epimastigotes infected in BESM cell assessed as abnormalities in nuclear membrane at 0.25 uM after 72 hrs by electron microscopy. The class given is cell-based.
For assay [3] the target is unchanged. Put plainly: Inhibition of sterol 14-alpha-demethylase in Trypanosoma cruzi epimastigotes infected in BESM cell assessed as effect on cell division at 0.25 uM after 72 hrs by electron microscopy. Type of assay: cell-based.
The target is the same in assay [4]. Description: Inhibition of sterol 14-alpha-demethylase in Trypanosoma cruzi amastigotes infected in BESM cell assessed as abnormalities in nuclear DNA at 0.25 uM after 72 hrs by electron microscopy. The class given is cell-based.
The target is the same in assay [5]. Description: Inhibition of sterol 14-alpha-demethylase in Trypanosoma cruzi epimastigotes infected in BESM cells assessed as reduction in episterol content at 5 uM after 72 hrs. The class given is cell-based. In a few lines:
as §1

Assay [6] shares this target. Description: Inhibition of sterol 14-alpha-demethylase in Trypanosoma cruzi amastigotes infected in BESM cells assessed as accumulation of lanosterol and eburicol precursors at 5 uM after 72 hrs. The class given is cell-based. In a few lines:
(§2)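 T. cruzi CA-I/72 amastigotes were grown in BESM cells in RPMI 1640 with 5% heat-inactivated FCS at 37°C under 5% CO2. Monolayers were infected for 24 h, then the medium was replaced with 5 μM compound or DMSO; noninfected BESM cells served as a control. Lipids were extracted with chloroform, TMS-derivatized with BSTFA for 2 h, and sterols identified by GC-MS from [M−90]+ and [M+73]+ ions.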

Assay [7] shares this target. Put plainly: Inhibition of sterol 14-alpha-demethylase in Trypanosoma cruzi amastigotes infected in BESM cell assessed as cell death at 0.25 uM after 72 hrs by electron microscopy.
Assay [8] has the same target. Description: Inhibition of sterol 14-alpha-demethylase in Trypanosoma cruzi epimastigotes infected in BESM cells assessed as reduction in fecosterol content at 5 uM after 72 hrs. Type of assay: cell-based. In a few lines:
as §1

Assay [9] has the same target. Description: Inhibition of sterol 14-alpha-demethylase in Trypanosoma cruzi amastigotes infected in BESM cell assessed as appearance of large autophagic vesicles at 0.25 uM after 48 hrs by electron microscopy. Type of assay: cell-based.
Assay [10] shares this target. Put plainly: Inhibition of sterol 14-alpha-demethylase in Trypanosoma cruzi amastigotes infected in BESM cells assessed as reduction in fecosterol content at 5 uM after 72 hrs. The class given is cell-based. In a few lines:
as §2

For assay [11] the target is unchanged. Description: Inhibition of sterol 14-alpha-demethylase in Trypanosoma cruzi amastigotes infected in BESM cells assessed as reduction in episterol content at 5 uM after 72 hrs. Type of assay: cell-based. In a few lines: as §2
Assay [12] shares this target. Description: Inhibition of sterol 14-alpha-demethylase in Trypanosoma cruzi amastigotes infected in BESM cell assessed as swelling of nuclear membrane at 0.25 uM after 48 hrs by electron microscopy. Type of assay: cell-based.
The target is the same in assay [13]. Description: Inhibition of sterol 14-alpha-demethylase in Trypanosoma cruzi epimastigotes infected in BESM cell assessed as cell death at 0.25 uM after 72 hrs by electron microscopy. The class given is cell-based.
For assay [14] the target is unchanged. Description: Inhibition of sterol 14-alpha-demethylase in Trypanosoma cruzi amastigotes infected in BESM cell assessed as abnormalities in nuclear membrane at 0.25 uM after 72 hrs by electron microscopy. Type of assay: cell-based.
For assay [15] the target is unchanged. Description: Inhibition of sterol 14-alpha-demethylase in Trypanosoma cruzi amastigotes infected in BESM cell assessed as blebbing of the cell membrane at 0.25 uM after 48 hrs by electron microscopy. Type of assay: cell-based.
The target is the same in assay [16]. Description: Inhibition of sterol 14-alpha-demethylase in Trypanosoma cruzi epimastigotes infected in BESM cell assessed as abnormalities in nuclear DNA at 0.25 uM after 72 hrs by electron microscopy. Type of assay: cell-based.
Assay [17] relates to Trypanosoma cruzi. Put plainly: Antimicrobial activity against Trypanosoma cruzi infected in C3H mouse at 50 mg/kg, ip BID administered 24 hrs post infection measured after 12 days. Type of assay: functional, organism-based. Details: dose 50 mg/kg. In a few lines: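 Female C3H mice (7–8 weeks, 17.5–18.0 g, five per group) infected i.p. with 10⁶ tissue-culture trypomastigotes of T. cruzi CA-I/72. The cruzain cysteine-protease inhibitor was given from 24 h postinfection: i.p. in 100 μl of 30% DMSO–70% ddH₂O, twice daily for 30 days. An untreated infected group served as control. Clinical signs (ascites, hind-leg weakness) were assessed at day 12 postinfection.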

For assay [18], the target named is Sterol 14-alpha demethylase (Trypanosoma cruzi (strain CL Brener)) (UniProt Q7Z1V1). The conditions noted are these: BESM, 10 uM.
Assay [19] shares this target. To be noted: BESM, 10 uM. The source holds these as a separate data set.
The target is the same in assay [20]. The conditions noted are these: BESM, 10 uM. The source holds these as a separate data set.
Assay [21] has the same target. To be noted: BESM, 10 uM. This is another data set of the same source.
For assay [22] the target is unchanged. The conditions noted are these: BESM, 10 uM. This is another data set of the same source.
Assay [23] shares this target. The conditions noted are these: BESM, 10 uM. The source holds these as a separate data set.
In assay [24] the test system is Trypanosoma cruzi. Put plainly: Antimicrobial activity against Trypanosoma cruzi infected in C3H mouse at 40 mg/kg, ip BID administered 24 hrs post infection measured after 12 days. The class given is functional, organism-based. Further details: dose 40 mg/kg. In a few lines:
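Female C3H mice (7–8 weeks, 17.5–18.0 g, five per group) infected i.p. with 10⁶ tissue-culture trypomastigotes of T. cruzi CA-I/72. Dosing began 24 h postinfection: i.p. in 100 μl of 60% DMSO–40% ddH₂O, twice daily for 30 days. An untreated infected group served as control. Mice were scored for clinical signs (ascitic abdomen, hind-leg weakness) at day 12 postinfection.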

Assay [25] concerns the target Sterol 14-alpha demethylase (Trypanosoma cruzi (strain CL Brener)) (UniProt Q7Z1V1). The conditions noted are these: BESM, 10 uM. This is another data set of the same source.
Assay [26] shares this target. The conditions noted are these: BESM, 10 uM. The source holds these as a separate data set.
The target is the same in assay [27]. The conditions noted are these: BESM, 10 uM. The source holds these as a separate data set.
The target is the same in assay [28]. To be noted: BESM, 10 uM. This is another data set of the same source.

Sequence of Sterol 14-alpha demethylase (Trypanosoma cruzi (strain CL Brener)) (Q7Z1V1 whole entry, looked up, the tested form may be a part): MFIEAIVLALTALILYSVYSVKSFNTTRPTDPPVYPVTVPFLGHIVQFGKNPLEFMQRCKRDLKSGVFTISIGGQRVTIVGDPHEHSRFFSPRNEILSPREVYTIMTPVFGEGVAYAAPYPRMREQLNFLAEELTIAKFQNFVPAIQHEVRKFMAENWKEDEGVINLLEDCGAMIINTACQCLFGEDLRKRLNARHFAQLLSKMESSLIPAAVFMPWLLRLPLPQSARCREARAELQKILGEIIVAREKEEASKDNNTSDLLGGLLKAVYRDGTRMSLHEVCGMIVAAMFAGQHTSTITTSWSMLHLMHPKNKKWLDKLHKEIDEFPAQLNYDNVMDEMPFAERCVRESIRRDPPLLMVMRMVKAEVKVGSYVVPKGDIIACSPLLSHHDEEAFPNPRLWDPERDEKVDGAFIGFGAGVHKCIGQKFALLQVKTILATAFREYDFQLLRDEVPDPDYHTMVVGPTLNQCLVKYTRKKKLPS

`CC[C@@H]([C@H](C)O)n1ncn(-c2ccc(N3CCN(c4ccc(OC[C@@H]5CO[C@@](Cn6cncn6)(c6ccc(F)cc6F)C5)cc4)CC3)cc2)c1=O`: the inhibition result in [1], in assay [4], in [5], in assay [6], in assay [7] and in assay [8] was “Active” each time. Further, the inhibition entry in assay [9], in assay [10], in [11], in [12], in [14] and in assay [15] was “Active” each time. The inhibition result in [2], in [3], in assay [13] and in assay [16] was “inactive” each time.

On to `CN1CCN(C(=O)N[C@@H](Cc2ccccc2)C(=O)N[C@H](/C=C/S(=O)(=O)c2ccccc2)CCc2ccccc2)CC1`, for which the outcome in the assay with Trypanosoma cruzi [17] was Active.

For `CC1CCC(C(=O)NC(Cc2c[nH]c3ccccc23)C(=O)Nc2ccncc2)CC1` (centres undefined), the inhibition entry in [1], in [20], in assay [21], in assay [5], in [6] and in assay [8] was “Active” each time. Moreover, the inhibition entry in assay [23], in assay [25], in assay [26], in [10], in assay [11] and in assay [27] was “Active” each time. Moreover, the inhibition entry in assay [18], in assay [19], in [22] and in assay [28] was “inactive” in each case. Besides, in the assay with Trypanosoma cruzi [24], the result was Active.
